Results taken from ChEMBL document CHEMBL1151806, “Indolizidine, antiinfective and antiparasitic compounds from Prosopis glandulosa var. glandulosa” (J Nat Prod, 2009).
Values after ≈ are worked out from the molar mass of the structure shown. Active and inactive are the calls of the source. The rule behind the calls is not given here.

Columns and labels:
Staphylococcus aureus [1] = test: Antimicrobial activity against methicillin-resistant Staphylococcus aureus ATCC 43300 by NCCLS method in presence of 5% human serum; type: functional, organism-based
[2] = Selectivity index, IC50 for african green monkey (Cercopithecus aethiops) Vero cells to IC50 for chloroquine-sensitive Plasmodium falciparum D6; type: functional
Method in brief: (§1)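 Selectivity index = IC50 against VERO cells divided by IC50 against P. falciparum (D6 or W2, respectively), each from the corresponding in-house assay.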

Plasmodium falciparum [3] = test: Antimalarial activity after 72 hrs against […] Plasmodium falciparum D6 by pLDH activity; type: functional, organism-based; details: D6, 72 h
Method in brief: (§2)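 P. falciparum-infected red cells (2% parasitemia, 2% hematocrit) in RPMI-1640 with 10% human serum and 60 μg/mL amikacin, exposed to serial sample concentrations. Gassed with 90% N2/5% O2/5% CO2, incubated 37 °C for 72 h. Parasite LDH activity read colorimetrically with Malstat reagent.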

Candida albicans [4] = test: Antimicrobial activity against Candida albicans ATCC 90028 by NCCLS method in presence of 5% human serum; type: functional, organism-based
Candida albicans [5] = test: Antimicrobial activity against Candida albicans ATCC 90028 by NCCLS method; type: functional, organism-based
Method in brief: (§3)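 Samples serially diluted in 20% DMSO/saline, tested in duplicate. Inocula set by OD630: C. albicans RPMI pH 4.5, 1·10^4 CFU/mL; C. neoformans Sabouraud dextrose, 1·10^5; MRSA cation-adjusted Mueller-Hinton pH 7.3, 5·10^5; M. intracellulare 7H9/OADC + 5% Alamar Blue pH 7.3, 2·10^6; A. fumigatus RPMI pH 7.3 + 5% Alamar Blue, 3·10^4.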

Aspergillus fumigatus [6] = test: Antimicrobial activity against Aspergillus fumigatus ATCC 90906 by alamar blue assay in presence of 5% human serum; type: functional, organism-based
Leishmania donovani = test: Antileishmanial activity against Leishmania donovani promastigotes after 48 hrs by alamar blue assay; type: functional, organism-based
Vero [7] = test: Cytotoxicity against african green monkey Vero cells at 4760 ng/mL; type: cell-based, Chlorocebus sabaeus
Aspergillus fumigatus [8] = test: Antimicrobial activity against Aspergillus fumigatus ATCC 90906 by alamar blue assay; type: functional, organism-based; method in brief: as §3
Cryptococcus neoformans [9] = test: Antimicrobial activity against Cryptococcus neoformans ATCC 90113 by NCCLS method; type: functional, organism-based; method in brief: as §3
[10] = Selectivity index, IC50 for african green monkey (Cercopithecus aethiops) Vero cells to IC50 for […]; type: functional; method in brief: as §1
[11] = system: Mycobacterium intracellulare; test: Antimicrobial activity against Mycobacterium intracellular ATCC 23068 by alamar blue assay in presence of 5% human serum; type: functional, organism-based
Cryptococcus neoformans [12] = test: Antimicrobial activity against Cryptococcus neoformans ATCC 90113 by NCCLS method in presence of 5% human serum; type: functional, organism-based
[13] = system: Mycobacterium intracellulare; test: Antimicrobial activity against Mycobacterium intracellular ATCC 23068 by alamar blue assay; type: functional, organism-based
Method in brief: as §3, with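 “3·10^4. Read at 630 nm or 544ex/590em before and after incubation.” for “3·10^4.”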

Staphylococcus aureus [14] = test: Antimicrobial activity against methicillin-resistant Staphylococcus aureus ATCC 43300 by NCCLS method; type: functional, organism-based; method in brief: as §3
KB = test: Cytotoxicity against human KB cells after 48 hrs by neutral red assay; type: functional, cell-based
Method in brief: (§4)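 Cells seeded at 25,000/well, incubated 24 h, then exposed to samples for 48 h. Viable cells measured by Neutral Red uptake. IC50 from logarithmic plots of growth inhibition vs concentration. Doxorubicin positive control, DMSO vehicle control.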

SK-MEL = test: Cytotoxicity against human SK-MEL cells after 48 hrs by neutral red assay; type: functional, cell-based; method in brief: as §4
Plasmodium falciparum [15] = test: Antimalarial activity after 72 hrs against chloroquine-resistant Plasmodium falciparum W2 by pLDH activity; type: functional, organism-based; details: W2, 72 h; method in brief: as §2
Vero [16] = test: Cytotoxicity against african green monkey Vero cells after 48 hrs by neutral red assay; type: cell-based, Chlorocebus sabaeus; details: Chlorocebus sabaeus, Vero, 48 h; read-out: IC50; method in brief: as §4
Vero [17] = test: Cytotoxicity against african green monkey Vero cells; type: cell-based; details: Chlorocebus sabaeus; method in brief: as §4
SK-OV-3 = test: Cytotoxicity against human SKOV3 cells after 48 hrs by neutral red assay; type: functional, cell-based; details: SK-OV-3, 48 h; method in brief: as §4
LLC-PK1 = test: Cytotoxicity against pig LLC-PK1 cells after 48 hrs by neutral red assay; type: cell-based, Sus scrofa; details: Sus scrofa, LLC-PK1, 48 h; read-out: IC50; method in brief: as §4
[18] = Candida albicans, ATCC 90028, read-out: IC50
[19] = Aspergillus fumigatus, ATCC 90906
[20] = Aspergillus fumigatus, ATCC 90906, read-out: IC50

SMILES	Activity (Staphylococcus aureus [1])	Ratio IC50 [2]	IC50 (Plasmodium falciparum [3])	Activity (Candida albicans [4])	MFC (Candida albicans [5])	IC50 (Candida albicans [5]; [18])	Activity (Aspergillus fumigatus [6])	IC50 (Leishmania donovani)	MFC (Aspergillus fumigatus [8])	MIC (Aspergillus fumigatus [8])	IC50 (Cryptococcus neoformans [9])	MFC (Cryptococcus neoformans [9])	Ratio IC50 [10]	Activity [11]	Activity (Cryptococcus neoformans [12])	IC50 [13]	MBC [13]	IC50 (Staphylococcus aureus [14])	MIC (Candida albicans [5])	IC50 (KB)	also measured
C[C@@H]1N[C@H](CCCCCCCCCCc2cc(CCCCCCCCCC[C@@H]3CC[C@@H](O)[C@H](C)N3)c3[n+](c2)CCC3)CC[C@H]1O.[Cl-] [PROSOPILOSIDINE DIHYDROCHLORIDE]	Active	>11.1	0.43 µg/mL	Active	inactive	15 µg/mL	Active	2.8 µg/mL	inactive	inactive	1.5 µg/mL	2.5 µg/mL	>17.6	Active	Active	3.5 µg/mL	inactive	1.5 µg/mL			MIC (Candida albicans [5]; Candida albicans, ATCC 90028): 20 µg/mL; IC90 (Leishmania donovani): 8 µg/mL; IC50 (Vero [7]): Non-toxic; IC50 (Aspergillus fumigatus [8]): Not Active; MIC (Cryptococcus neoformans [9]): 2.5 µg/mL; MIC [13]: 10 µg/mL; MIC (Staphylococcus aureus [14]): 2.5 µg/mL
C[C@@H]1N[C@H](CCCCCCCCCCC2=C[C@@H](CCCCCCCCCC[C@@H]3CC[C@@H](O)[C@H](C)N3)[C@@H]3CCCN3C2)CC[C@H]1O	Active			Active	inactive		Active		inactive	inactive				Active	Active		inactive		inactive		
C[C@H]1N[C@@H](CCCCCCCCCCC2=C[C@@H](CCCCCCCCCC[C@H]3CC[C@@H](O)[C@@H](C)N3)[C@@H]3CCCN3C2)CC[C@H]1O [JULIPROSOPINE]	Active	23	0.22 µg/mL (≈ 0.349 µM)	Active	inactive		Active	0.75 µg/mL (≈ 1.19 µM)			1.5 µg/mL (≈ 2.38 µM)		13	Active	Active	6 µg/mL (≈ 9.52 µM)		3.5 µg/mL (≈ 5.56 µM)	inactive	6.2 µg/mL (≈ 9.84 µM)	IC50 (SK-MEL): 2.4 µg/mL (≈ 3.81 µM); IC50 (Candida albicans [5]): Not Active; IC50 (Plasmodium falciparum [15]): 0.38 µg/mL (≈ 0.603 µM); IC50 (Vero [16]): 5 µg/mL (≈ 7.94 µM); MFC (Aspergillus fumigatus [8]; [19]): 1.25 µg/mL (≈ 1.98 µM); MIC (Aspergillus fumigatus [8]; [19]): 1.25 µg/mL (≈ 1.98 µM); IC50 (Aspergillus fumigatus [8]; [20]): 0.9 µg/mL (≈ 1.43 µM); IC50 (Vero [17]): 5 µg/mL (≈ 7.94 µM); IC50 (SK-OV-3): 4.7 µg/mL (≈ 7.46 µM); MBC (Staphylococcus aureus [14]): inactive
C[C@@H]1N[C@H](CCCCCCCCCCC2=C[C@@H](CCCCCCCCCC[C@@H]3CC[C@@H](O)[C@H](C)N3)[C@@H]3CCCN3C2)CC[C@H]1O [PROSOPILOSINE]		47	0.12 µg/mL (≈ 0.19 µM)			15 µg/mL (≈ 23.8 µM)		0.65 µg/mL (≈ 1.03 µM)			0.8 µg/mL (≈ 1.27 µM)	1.25 µg/mL (≈ 1.98 µM)	24			2 µg/mL (≈ 3.17 µM)	20 µg/mL (≈ 31.7 µM)	1.5 µg/mL (≈ 2.38 µM)		6 µg/mL (≈ 9.52 µM)	IC50 (SK-MEL): < 1.1 µg/mL; IC50 (LLC-PK1): 1.9 µg/mL (≈ 3.02 µM); IC50 (Plasmodium falciparum [15]): 0.23 µg/mL (≈ 0.365 µM); IC50 (Vero [16]): 5.7 µg/mL (≈ 9.05 µM); MFC (Aspergillus fumigatus [8]; [19]): 0.63 µg/mL (≈ 1 µM); MIC (Aspergillus fumigatus [8]; [19]): 0.63 µg/mL (≈ 1 µM); IC50 (Aspergillus fumigatus [8]; [20]): 0.45 µg/mL (≈ 0.714 µM); IC50 (Vero [17]): 5.6 µg/mL (≈ 8.89 µM)
